Measurements published in ChEMBL document CHEMBL2040711, “Synthesis, characterization and antimicrobial studies of some new quinoline incorporated benzimidazole derivatives” (2012).

Columns and labels:
Format in all cases: functional
Conditions in all cases: read-out: DIZ
Penicillium sp. [1] = experiment: Antifungal activity against Penicillium sp. at 6.25 ug/ml after 72 hrs by well plate method
Aspergillus niger [2] = experiment: Antifungal activity against Aspergillus niger at 6.25 ug/ml after 72 hrs by well plate method
Aspergillus terreus [3] = experiment: Antifungal activity against Aspergillus terreus at 6.25 ug/ml after 72 hrs by well plate method
How it was run: (§1)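 Sabouraud agar: peptone 10 g, glucose 40 g, agar 20 g per litre water, pH 5.7. Spore suspension made from a loopful of fungus in 3 mL normal saline and lawned on 20 mL agar per dish. Excess decanted, plates dried 1 h at 37 °C. Wells punched and loaded with compound in DMSO (6.25 or 12.5 μg/mL). DMSO control. Triplicate plates held at 25 °C for 72 h. Inhibition zone diameter measured. A. terreus strain NCIM 1325.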

Staphylococcus aureus [4] = experiment: Antibacterial activity against Staphylococcus aureus at 12.5 ug/ml after 24 to 48 hrs by well plate diffusion method
How it was run: (§2)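 Agar well diffusion: 15-20 mL agar per dish, plates dried 1 h at 37 ± 2 °C in laminar flow, then seeded. Wells cut with an agar punch, each loaded with compound dissolved in DMSO (6.25 or 12.5 μg/mL). DMSO solvent control, ciprofloxacin standard. Plates in triplicate, incubated 37 ± 2 °C for 24–48 h. Inhibition zone diameter read in mm, with SD.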

Penicillium sp. [5] = experiment: Antifungal activity against Penicillium sp. at 12.5 ug/ml after 72 hrs by well plate method
Staphylococcus aureus [6] = experiment: Antibacterial activity against Staphylococcus aureus at 6.25 ug/ml after 24 to 48 hrs by well plate diffusion method; how it was run: as §2
Aspergillus terreus [7] = experiment: Antifungal activity against Aspergillus terreus at 12.5 ug/ml after 72 hrs by well plate method; how it was run: as §1
Aspergillus niger [8] = experiment: Antifungal activity against Aspergillus niger at 12.5 ug/ml after 72 hrs by well plate method
Escherichia coli [9] = experiment: Antibacterial activity against Escherichia coli at 12.5 ug/ml after 24 to 48 hrs by well plate diffusion method; how it was run: as §2
Xanthomonas sp. [10] = experiment: Antibacterial activity against Xanthomonas sp. at 12.5 ug/ml after 24 to 48 hrs by well plate diffusion method; how it was run: as §2
Salmonella sp. [11] = experiment: Antibacterial activity against Salmonella sp. at 12.5 ug/ml after 24 to 48 hrs by well plate diffusion method; how it was run: as §2
Salmonella sp. [12] = experiment: Antibacterial activity against Salmonella sp. at 6.25 ug/ml after 24 to 48 hrs by well plate diffusion method; how it was run: as §2
Aspergillus flavus [13] = experiment: Antifungal activity against Aspergillus flavus at 12.5 ug/ml after 72 hrs by well plate method
Escherichia coli [14] = experiment: Antibacterial activity against Escherichia coli at 6.25 ug/ml after 24 to 48 hrs by well plate diffusion method; how it was run: as §2
Xanthomonas sp. [15] = experiment: Antibacterial activity against Xanthomonas sp. at 6.25 ug/ml after 24 to 48 hrs by well plate diffusion method; how it was run: as §2
Aspergillus flavus [16] = experiment: Antifungal activity against Aspergillus flavus at 6.25 ug/ml after 72 hrs by well plate method

Row | Compound | zone of inhibition at 6.25 µg/mL (Penicillium sp. [1]) | zone of inhibition at 6.25 µg/mL (Aspergillus niger [2]) | zone of inhibition at 6.25 µg/mL (Aspergillus terreus [3]) | zone of inhibition at 12.5 µg/mL (Staphylococcus aureus [4]) | zone of inhibition at 12.5 µg/mL (Penicillium sp. [5]) | zone of inhibition at 6.25 µg/mL (Staphylococcus aureus [6]) | zone of inhibition at 12.5 µg/mL (Aspergillus terreus [7]) | zone of inhibition at 12.5 µg/mL (Aspergillus niger [8]) | zone of inhibition at 12.5 µg/mL (Escherichia coli [9]) | zone of inhibition at 12.5 µg/mL (Xanthomonas sp. [10]) | zone of inhibition at 12.5 µg/mL (Salmonella sp. [11]) | zone of inhibition at 6.25 µg/mL (Salmonella sp. [12]) | zone of inhibition at 12.5 µg/mL (Aspergillus flavus [13]) | zone of inhibition at 6.25 µg/mL (Escherichia coli [14]) | zone of inhibition at 6.25 µg/mL (Xanthomonas sp. [15]) | zone of inhibition at 6.25 µg/mL (Aspergillus flavus [16])
1 | Fc1ccc(-c2cc(-c3nc4ccccc4[nH]3)c3cc(Cl)ccc3n2)cc1 | 16 mm | 10 mm | 13 mm | 13 mm | 18 mm | 12 mm | 14 mm | 12 mm | 13 mm | 10 mm | 9 mm |  |  |  |  | 
2 | Fc1ccc(-c2cc(-c3nc4ccc(Cl)cc4[nH]3)c3cc(Cl)ccc3n2)cc1 | 12 mm |  | 9 mm | 16 mm | 17 mm | 16 mm | 9 mm | 10 mm | 12 mm | 10 mm | 13 mm | 10 mm | 17 mm | 12 mm |  | 
3 | Fc1ccc(-c2cc(-c3nc4ncccc4[nH]3)c3cc(Cl)ccc3n2)cc1 |  | 12 mm | 9 mm | 18 mm | 13 mm | 14 mm | 15 mm | 14 mm | 16 mm | 16 mm | 20 mm | 9 mm | 10 mm | 16 mm | 15 mm | 
4 | Fc1ccc(-c2cc(-c3nc4ccccc4[nH]3)c3cc(F)ccc3n2)cc1 | 12 mm | 10 mm | 9 mm | 15 mm | 12 mm | 14 mm | 9 mm | 12 mm | 15 mm | 14 mm | 15 mm | 15 mm | 10 mm | 10 mm | 14 mm | 
5 | Fc1ccc(-c2cc(-c3nc4ccc(Cl)cc4[nH]3)c3cc(F)ccc3n2)cc1 | 15 mm |  | 10 mm | 12 mm | 17 mm | 12 mm | 14 mm | 10 mm | 11 mm | 12 mm | 11 mm |  | 10 mm | 10 mm | 11 mm | 
6 | Fc1ccc(-c2cc(-c3nc4ncccc4[nH]3)c3cc(F)ccc3n2)cc1 | 14 mm | 11 mm | 10 mm | 12 mm | 15 mm | 12 mm | 15 mm | 13 mm | 13 mm | 16 mm | 13 mm | 13 mm | 14 mm |  | 15 mm | 11 mm
7 | Fc1ccc(-c2cc(-c3nc4cc(Cl)c(Cl)cc4[nH]3)c3cc(F)ccc3n2)cc1 |  | 10 mm |  | 15 mm | 12 mm | 14 mm | 9 mm | 13 mm | 12 mm | 16 mm | 12 mm | 9 mm | 15 mm |  | 12 mm | 12 mm
8 | Fc1ccc(-c2cc(-c3nc4ccc(F)cc4[nH]3)c3cc(F)ccc3n2)cc1 | 13 mm | 10 mm | 10 mm | 12 mm | 13 mm | 12 mm | 9 mm | 17 mm | 16 mm | 14 mm | 13 mm | 9 mm |  | 16 mm |  | 
9 | Fc1ccc(-c2cc(-c3nc4ncccc4[nH]3)c3ccccc3n2)cc1 | 16 mm | 14 mm | 9 mm | 16 mm | 17 mm | 16 mm | 10 mm | 16 mm | 14 mm | 14 mm | 12 mm | 9 mm | 11 mm | 14 mm | 10 mm | 
10 | Fc1ccc(-c2cc(-c3nc4ccc(F)cc4[nH]3)c3ccccc3n2)cc1 | 12 mm |  | 12 mm | 16 mm | 15 mm | 10 mm | 12 mm | 14 mm | 11 mm | 13 mm | 11 mm | 10 mm | 14 mm | 10 mm |  | 
11 | COc1ccc2nc(-c3cc(-c4ccc(F)cc4)nc4ccccc34)[nH]c2c1 | 16 mm | 10 mm | 12 mm | 12 mm | 18 mm | 12 mm | 13 mm | 12 mm | 14 mm | 14 mm | 11 mm | 10 mm | 10 mm | 12 mm | 12 mm | 
12 | O=C(O)c1cn(C2CC2)c2cc(N3CCNCC3)c(F)cc2c1=O [CIPROFLOXACIN] |  |  |  | 20 mm |  | 18 mm |  |  |  | 22 mm | 31 mm | 19 mm |  |  | 18 mm | 
13 | OC(Cn1cncn1)(Cn1cncn1)c1ccc(F)cc1F [FLUCONAZOLE] | 19 mm | 14 mm | 16 mm |  | 21 mm |  | 18 mm | 18 mm |  |  |  |  | 20 mm |  |  | 15 mm
